Experimental data reported in ChEMBL document CHEMBL5055637, “Novel C-3-(N-alkyl-aryl)-aminomethyl rifamycin SV derivatives exhibit activity against rifampicin-resistant Mycobacterium tuberculosis RpoBS522L strain and display a different binding mode at the RNAP β-subunit site compared to rifampicin” (2021).
Converted amounts (≈) assume the structure as drawn.

Key:
Format in all cases: functional
Settings in all cases: time 5 day
[1] = test system: Mycobacterium tuberculosis H37Rv; assay: Antitubercular activity against rifampicin resistant Mycobacterium tuberculosis H37Rv harboring RpoBS522L mutant assessed as bacterial growth inhibition measured after 5 days by serial dilution method
Method in brief: (§1)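 Strains grown in Middlebrook 7H9 with OADC supplement and 0.05% w/v Tween 80. Compounds tested as 10-point 2-fold serial dilutions. Growth read as OD590 after 5 days in 7H9-OADC-Tw. Levenberg-Marquardt curve fitting gave MIC90, the concentration inhibiting growth by 90% relative to controls. Run in triplicate.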

[2] = test system: Mycobacterium tuberculosis; assay: Antitubercular activity against rifampicin resistant Mycobacterium tuberculosis ATCC 35838 harboring RpoBS531L mutant assessed as bacterial growth inhibition measured after 5 days by serial dilution method; method in brief: as §1
[3] = test system: Mycobacterium tuberculosis; assay: Antitubercular activity against rifampicin resistant Mycobacterium tuberculosis HN878 harboring RpoBH455D mutant assessed as bacterial growth inhibition measured after 5 days by serial dilution method; method in brief: as §1

Compound | MIC90 [1] [µM] | MIC90 [2] [µM] | MIC90 [3] [µM]
CO[C@H]1/C=C/O[C@@]2(C)Oc3c(C)c(O)c4c(O)c(c(CNCc5ccncc5)c(O)c4c3C2=O)NC(=O)/C(C)=C\C=C\[C@H](C)[C@H](O)[C@@H](C)[C@@H](O)[C@@H](C)[C@H](OC(C)=O)[C@@H]1C | 6.7 (≈ 5.48 µg/mL) | >20 | >20
CO[C@H]1/C=C/O[C@@]2(C)Oc3c(C)c(O)c4c(O)c(c(CNCc5ccc(S(C)(=O)=O)cc5)c(O)c4c3C2=O)NC(=O)/C(C)=C\C=C\[C@H](C)[C@H](O)[C@@H](C)[C@@H](O)[C@@H](C)[C@H](OC(C)=O)[C@@H]1C | 3.2 (≈ 2.86 µg/mL) | >20 | >20
CO[C@H]1/C=C/O[C@@]2(C)Oc3c(C)c(O)c4c(O)c(c(CNCCc5c[nH]c6ccccc56)c(O)c4c3C2=O)NC(=O)/C(C)=C\C=C\[C@H](C)[C@H](O)[C@@H](C)[C@@H](O)[C@@H](C)[C@H](OC(C)=O)[C@@H]1C | 3.1 (≈ 2.7 µg/mL) | >20 | >20
NNC(=O)c1ccncc1 [ISONIAZID] | 0.29 (≈ 0.0398 µg/mL) | 0.55 (≈ 0.0754 µg/mL) | 0.62 (≈ 0.085 µg/mL)
CO[C@H]1/C=C/O[C@@]2(C)Oc3c(C)c(O)c4c(O)c(c(CNCCc5ccc(O)cc5)c(O)c4c3C2=O)NC(=O)/C(C)=C\C=C\[C@H](C)[C@H](O)[C@@H](C)[C@@H](O)[C@@H](C)[C@H](OC(C)=O)[C@@H]1C | 5.8 (≈ 4.91 µg/mL) | >20 | >20
CO[C@H]1/C=C/O[C@@]2(C)Oc3c(C)c(O)c4c(O)c(c(CNCc5ccco5)c(O)c4c3C2=O)NC(=O)/C(C)=C\C=C\[C@H](C)[C@H](O)[C@@H](C)[C@@H](O)[C@@H](C)[C@H](OC(C)=O)[C@@H]1C | >20 | >20 | 16 (≈ 12.9 µg/mL)
CO[C@H]1/C=C/O[C@@]2(C)Oc3c(C)c(O)c4c(O)c(c(/C=N/N5CCN(C)CC5)c(O)c4c3C2=O)NC(=O)/C(C)=C\C=C\[C@H](C)[C@H](O)[C@@H](C)[C@@H](O)[C@@H](C)[C@H](OC(C)=O)[C@@H]1C [RIFAMPIN] | >8 | >8 | >8
COC(=O)c1ccc(CNCc2c3c(O)c4c(O)c(C)c5c(c4c2O)C(=O)[C@@](C)(O/C=C/[C@H](OC)[C@@H](C)[C@@H](OC(C)=O)[C@H](C)[C@H](O)[C@H](C)[C@@H](O)[C@@H](C)/C=C/C=C(/C)C(=O)N3)O5)cc1 | 7.7 (≈ 6.74 µg/mL) | >20 | >20
CO[C@H]1/C=C/O[C@@]2(C)Oc3c(C)c(O)c4c(O)c(c(CNCc5cccs5)c(O)c4c3C2=O)NC(=O)/C(C)=C\C=C\[C@H](C)[C@H](O)[C@@H](C)[C@@H](O)[C@@H](C)[C@H](OC(C)=O)[C@@H]1C | 8 (≈ 6.58 µg/mL) | >20 | 14 (≈ 11.5 µg/mL)
CO[C@H]1/C=C/O[C@@]2(C)Oc3c(C)c(O)c4c(O)c(c(CNCc5ccccc5)c(O)c4c3C2=O)NC(=O)/C(C)=C\C=C\[C@H](C)[C@H](O)[C@@H](C)[C@@H](O)[C@@H](C)[C@H](OC(C)=O)[C@@H]1C | 12 (≈ 9.8 µg/mL) | >20 | 9.9 (≈ 8.09 µg/mL)
CO[C@H]1/C=C/O[C@@]2(C)Oc3c(C)c(O)c4c(O)c(c(CN5CCN(CCO)CC5)c(O)c4c3C2=O)NC(=O)/C(C)=C\C=C\[C@H](C)[C@H](O)[C@@H](C)[C@@H](O)[C@@H](C)[C@H](OC(C)=O)[C@@H]1C | 4.7 (≈ 3.95 µg/mL) | >20 | >20
